# Sampled rows, rich in hits. Any-hit rate of the full collection: about 9.3%.
# hDAT+cocaine = changed human dopamine transporter uptake under cocaine IC80; Q01959; LLC-PK1 hDAT cells, [14C]-dopamine uptake with cocaine IC80; actives deviate in either direction; B-score at 10 µM; AID 449768; 1.3% of 110,000 active;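 active means Z score or B-score, a plate-position-corrected score, falls beyond the plate's 99.7% confidence bounds, in either direction; inactive means both scores lie inside the 99.7% bounds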
# PostGolgi yeast = growth inhibition of a yeast mutant, post-Golgi transport screen | AID 739 | inhibition, % at 10 µM | post-Golgi transport phenotypic cell assay | 0.9% of 98,000 active;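 further: yeast cells grown in 1536-well plates; yeast grown about 18 h at 30C before absorbance read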
# Ecoli WT expand = blocks growth of wild type E. coli BW25113; 0.15% of 98,000 active; growth inhibition, % at 100 µM; OD600 absorbance;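 active means growth inhibition above about 50% at one test dose, limit read from the data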;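 further: growth measured after 20 h incubation at 37 °C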
# PostGolgi ctrl = yeast control strain growth, post-Golgi counter-screen. efflux-deficient yeast background strain, growth absorbance A615, 16 h. inhibition, % at 10 µM. 5% of 98,000 active. AID 738
# D1 mod = allosteric modulators of human D1 dopamine receptor; HEK293 D1, CRE-luciferase, dopamine EC30 potentiation; actives deviate in either direction; P21728; 5.9% of 58,000 active; AID 641; B-score at 10 µM;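 active means luminescence count or its row- and column-corrected plate score outside the 99.7% band of the plate's sample wells, on either side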
# Target sequence (P21728 whole entry, looked up): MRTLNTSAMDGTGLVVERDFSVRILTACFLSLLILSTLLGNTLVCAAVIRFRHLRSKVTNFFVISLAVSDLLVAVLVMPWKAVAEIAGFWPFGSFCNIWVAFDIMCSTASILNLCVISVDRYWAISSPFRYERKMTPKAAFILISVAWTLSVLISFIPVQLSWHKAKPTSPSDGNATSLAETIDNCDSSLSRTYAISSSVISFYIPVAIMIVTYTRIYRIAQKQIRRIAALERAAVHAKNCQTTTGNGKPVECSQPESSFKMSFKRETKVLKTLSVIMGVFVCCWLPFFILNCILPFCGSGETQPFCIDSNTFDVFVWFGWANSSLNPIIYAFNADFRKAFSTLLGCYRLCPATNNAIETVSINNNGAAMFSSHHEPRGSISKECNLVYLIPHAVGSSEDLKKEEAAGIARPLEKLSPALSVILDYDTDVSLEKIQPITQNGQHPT
# tolC growth inh = growth inhibitors of E. coli BW25113 tolC mutant. 2.2% of 65,000 active. growth inhibition, % at 10 µM (by protocol). OD615;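 active means growth inhibition at or above a cutoff equal to the mean over every tested compound plus 3 SD, cut at about 60% in these data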;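 further: growth measured after 20 h incubation at 37 °C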
#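 Material: E. coli BW25113 ΔtolC::kan, tolC deletion mutant strain. Measure: percent growth inhibition. Schedule: 37 °C, 20 h exposure. Doses: single-point testing at 10 µM. Signal: A615 absorbance measurement. Buffer or medium: kanamycin-containing LB broth (50 µg/mL).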
# Hits are given with their value; 0 = inactive; - = no result shown. Unless noted, no stated cut-off is given here; in the data, active means inhibition above about 30%; inactive means the rest.
SMILES,hDAT+cocaine,PostGolgi yeast,Ecoli WT expand,PostGolgi ctrl,D1 mod,tolC growth inh
Cc1ccc(S(=O)(=O)c2c(N)n(/N=C/c3ccco3)c3nc4ccccc4nc23)cc1C,0,0,0,0,0,0
Cc1cc(C)cc(N(CC(=O)NCc2ccc3c(c2)OCO3)C(=O)CCC(=O)Nc2ccccn2)c1,0,0,0,0,0,0
COC(=O)C(/C=N/OCc1ccc([N+](=O)[O-])cc1)NC(=O)c1cccc(Cl)c1 (configuration not stated),0,0,0,0,-,-
CCOC(=O)COc1ccc(C(=O)NC2CCCCC2)cc1,0,0,0,0,-5.63,0
Cc1ccc(C(=O)Nc2ccc(Br)c(C(F)(F)F)c2)cc1,0,36,0,0,-,-
CN1CCCN(C(=O)c2cc(=O)[nH]c3ccccc23)c2nc3ccccc3nc21,0,0,0,0,0,0
Cc1onc(-c2ccccc2Cl)c1C(=O)Nc1nnc(-c2ccc(Br)cc2)s1,0,0,0,0,-,-
Cc1cc(S(=O)(=O)NCCCN2CCOCC2)ccc1F,0,0,0,0,0,0
CCOC(=O)c1ccc(NC(=O)c2ccc(C)c(S(=O)(=O)N3CCOCC3)c2)cc1,0,0,0,0,-6.57,0
O=C(CN1CCC(O)(c2ccccc2F)CC1)NCCc1c[nH]c2ccccc12,0,0,0,0,0,0
O=C(O)c1ccccc1OCCOCCOc1ccccc1C(=O)O,0,0,0,0,0,0
Cc1cc(NC(=O)CCC(=O)N(c2ccc(F)cc2)C2(C(=O)NC3CCCCC3)CCCC2)no1,0,0,0,39.3,0,0
CN(C)CCNC(=O)C12CC3(C)CC(C)(CC(C)(C3)C1)C2,0,0,0,0,-,0
CCCNC(=O)c1cn(CC)c2cc(N3CCN(C)CC3)c(F)cc2c1=O,0,0,100.0,0,-,-
COC(=O)c1ccsc1NC(=O)c1ccc2c(c1)OCCO2,0,-,-,-,3.8,0
CCOC(=O)c1ccc(NC(=O)COc2ccc(S(=O)(=O)NC(C)(C)C)cc2)cc1,0,-,-,-,-,-
Cc1ccc(S(=O)(=O)CCC(=O)c2ccc(O)cc2O)cc1,0,0,50,0,0,0
O=C1C(Cl)=C(N2CCCCC2)C(=O)N1c1ccccc1Cl,0,0,0,0,0,0
O=c1c2c(nc3n1CCCCC3)sc1c(O)c(Br)ccc12,0,0,0,53.8,-,-
O=C(NCc1ccc(F)cc1)C1CCC(=O)N1C1CCCCC1 (configuration not stated),0,0,0,34.7,0,0
Cc1noc(C)c1S(=O)(=O)N1CCC(C(=O)N2CCC(N3CCCCC3)CC2)CC1,-,0,0,0,0,0
Cc1cc(C(F)F)n2nc(C(=O)Nc3cccnc3Cl)nc2n1,0,0,0,0,-,-
CC1=C(C(=O)OCCOc2ccccc2)C(c2ccc(C)o2)C2=C(CC(C)(C)CC2=O)N1 (configuration not stated),3.7,0,0,0,0,0
O=C(Nc1ccc2ccccc2c1)c1cnccn1,0,0,0,0,-1.96,0
CCC(CC)C(=O)Nc1cc(C)c2c(=O)oc3ccccc3c2n1,0,0,0,34,-,0
SMILES,hDAT+cocaine,PostGolgi yeast,Ecoli WT expand,PostGolgi ctrl,D1 mod,tolC growth inh
CC1=C(C(=O)OC2CCCCC2)C(c2ccco2)C2=C(CC(C)(C)CC2=O)N1 (configuration not stated),0,0,0,41,0,0
Cc1ccc2c3c1C1(C(=O)N3C(C)(C)CC2C)C(C#N)=C(N)Oc2cc(O)ccc21 (configuration not stated),0,0,0,0,0,97.0
CCCCC(=O)NC(Nc1cc(C)ccn1)(C(=O)OCC)C(F)(F)F (configuration not stated),0,0,0,0,0,0
CC(NC(=O)Cc1cccs1)c1ccncc1 (configuration not stated),0,0,0,0,0,0
COc1ccc(NC(=S)NC(NC(=O)c2ccc(Cl)cc2Cl)C(Cl)(Cl)Cl)c([N+](=O)[O-])c1 (configuration not stated),0,69,0,0,-,-
O=C(NC(=S)N(CCCCO)C1CCCCC1)c1sc2ccccc2c1Cl,0,0,0,0,-,-
c1ccc(-c2ccc(-c3nc(-c4ccccn4)no3)cc2)cc1,0,0,0,0,-9.6,0
Nc1nnc(-c2ccco2)s1,0,0,0,0,0,0
O=C(Cc1ccc(S(=O)(=O)N2CCOCC2)s1)NCC1CCCCC1,0,0,0,0,-7,0
Clc1ccc(Sc2ccc(/C=N/n3cnnc3)o2)cc1,0,0,0,0,-,-
Cc1ccc2nc(N/N=C/c3ccccc3C#N)nc(-c3ccccc3)c2c1,3.1,0,0,0,-,-
COC(=O)c1cc(OC)c(OC)cc1NC(=O)c1c(-c2ccccc2Cl)noc1C,0,0,0,37,0,0
Cc1c(C)n(Cc2ccccc2)c2ncnc(N)c12,0,0,0,0,-2.8,0
COCCSc1ccccc1C(=O)NCc1ccco1,0,0,0,0,0,0
CS(=O)(=O)N1N=C(c2ccccc2)CC1c1cccs1 (configuration not stated),0,0,0,0,-,-
O=C(NCc1ccccn1)C1(C(F)(F)F)C/C(=C\CCO)CCCO1 (configuration not stated),0,-,-,-,-,-
CCn1c(SCC(=O)Nc2nnc(C)s2)nc2c(c1=O)SC(C)C2 (configuration not stated),0,0,0,39,0,0
Cc1ccc(N2CCN(S(=O)(=O)c3ccc(F)c(C)c3)CC2)c(C)c1,0,0,0,0,0,0
O=c1c(Cc2ccccc2)c(O)nc2n1CCCS2,0,0,0,0,-,-
CN1CCN(S(=O)(=O)c2ccc(Br)s2)CC1,0,0,0,0,0,0
CCOc1ccc(NC(=O)C/C(N)=N/O)cc1,0,35,0,0,0,0
Cc1ccc(C(=O)Nc2cc(C)c(OCC(=O)N3CCOCC3)c(C)c2)cc1,2.3,0,0,0,-,-
O=C1C(=O)N(Cc2ccco2)C(c2cccc(Cl)c2)/C1=C(\O)c1ccc2c(c1)OCCO2 (configuration not stated),0,0,0,0,0,69.7
O=C(NCCN1CCOCC1)N1c2ccccc2Sc2ccccc21,0,0,0,0,-,-
CCc1nc(SCC(=O)N2CCCc3ccccc32)c2oc3ccccc3c2n1,0,0,0,37,-,-
SMILES,hDAT+cocaine,PostGolgi yeast,Ecoli WT expand,PostGolgi ctrl,D1 mod,tolC growth inh
CCOc1ccc(N2CC(C(=O)Nc3ccccc3F)CC2=O)cc1 (configuration not stated),0,0,0,0,0,0
CCCCn1c2nc3ccccc3nc2c2c(=N)oc(C)nc21,-,-,-,-,6.6,0
CCc1c(C)c2ccc(OCC(=O)N(C)C)c(C)c2oc1=O,0,0,0,0,0,0
CC(C)C[C@H](NC(=O)c1nc[nH]c1C(=O)N(C)Cc1ccccc1)C(=O)OCc1ccccc1,0,-,-,-,-,-
CCn1cc(C(=O)NCCCN(C)C)c(=O)c2cc(F)c(N3CCN(C)CC3)cc21,0,0,100.0,0,-,0
Cc1ccc(-c2noc(CCCN3C(=O)c4ccccc4C3=O)n2)cc1,0,0,0,31,-,-
O=C(CSc1nc2cc(Cl)ccc2o1)c1cccs1,0,0,0,0,0,0

# From PubChem
